From PMC2819025 (Biochemistry, 2010)
Values belong to the molecule of their own block, whether it stands above or below them. No end group written: not given here. rhodamine = not defined here

How the values were obtained:
[1] = biological target: par3-PDZ3; details: read-out: Kd for par3-PDZ3; reported value; ref [16]; cited from earlier work
[2] = biological target: par3-PDZ3 (Mus musculus, UniProt Q99NH2); test: Fluorescence polarization titration of rhodamine-labeled peptides with par3-PDZ3; assay type: binding, M. musculus; details: rhodamine labeled peptide
How it was run: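 Mouse par3-PDZ3 (residues 581–689) was expressed in E. coli SG13009 with a cleavable N-terminal His8 tag, purified by Ni2+ affinity, TEV-cleaved and cation-exchange purified. Increasing par3-PDZ3 was titrated into 100nM N-terminally rhodamine-labelled synthetic peptide in 50mM HEPES, 100mM NaCl, 1mM DTT, 1mM EDTA, pH 7.4, 298K (ex 562nm/em 582nm). Kd came from fitting a single-site hyperbolic binding equation.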

[3] = biological target: par3-PDZ3 (residues 581 to 689 of M. musculus par3) (M. musculus, UniProt Q99NH2 581-689); test: fluorescence polarisation
Sequence of par3-PDZ3 (residues 581 to 689 of M. musculus par3) (Q99NH2 581-689): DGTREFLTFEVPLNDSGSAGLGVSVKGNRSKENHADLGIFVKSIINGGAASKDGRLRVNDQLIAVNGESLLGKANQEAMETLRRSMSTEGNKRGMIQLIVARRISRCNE

Sequence of par3-PDZ3 (Mus musculus, UniProt Q99NH2) (Q99NH2 581-689): as above

Molecule: DEDQHSQITKVcoo-
- Kd [1]: 19 µM

- interaction with par3-PDZ3 (detected or not) [2]: failed to detect any interaction
Molecule: QHSQITKVcoo-

- Kd [3]: 6 µM
B1: rhodamine-labeled VE-Cad (773-784) (peptide)
peptide: rhodamine-LYGSDPQEELII
modifications: reading uncertain

- binding result [3]: binds
B2: rhodamine-labeled VE-Cad (773-784) Y774A (peptide, UniProt P55284 773-784, looked up)
peptide: rhodamine-LAGSDPQEELII
modifications: reading uncertain
